Laboratory results taken from ChEMBL document CHEMBL1122782, “Bulky amine analogues of ketoprofen: potent antiinflammatory agents” (J Med Chem, 1984).

Key:
Rattus norvegicus [1] = experiment: The mean increase in paw volume was compared between drug treated groups and placebo to calculate the percent inhibition in rats at 0.02 mmol/kg by carrageenan Edema Assay; 0-19; type: functional
Rattus norvegicus [2] = experiment: The percent inhibition was calculated from the average differences in hind paw volume between the adjuvant injected controls and the adjuvant-injected medicated rats at 0.08 mmol/kg; 60-69; type: functional; conditions: Rattus norvegicus
Rattus norvegicus [3] = experiment: The mean increase in paw volume was compared between drug treated groups and placebo to calculate the percent inhibition in rats at 0.02 mmol/kg by carrageenan Edema Assay; 20-29; type: functional
Rattus norvegicus [4] = experiment: The percent inhibition was calculated from the average differences in hind paw volume between the adjuvant injected controls and the adjuvant-injected medicated rats at 0.08 mmol/kg; 90-99; type: functional
Rattus norvegicus [5] = experiment: The mean increase in paw volume was compared between drug treated groups and placebo to calculate the percent inhibition in rats at 0.08 mmol/kg by carrageenan Edema Assay; 30-39; type: functional
Rattus norvegicus [6] = experiment: Antiinflammatory efficacy is measured by the weight gain in rats during the 3 week adjuvant arthritis test at 0.009 mM/kg (2.29 mg); type: functional
Method in brief: (§1)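 Rats were adjuvant-injected (M. butyricum in mineral oil, one hind paw) or given a mineral-oil placebo. They were dosed by gavage daily for 21 days from the injection day, with vehicle only for both control groups, then weighed at the end. Weight gain % = (treated − adjuvant control)/(negative control − adjuvant control) × 100.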

Rattus norvegicus [7] = experiment: Ulcerogenicity was measured in intestine during the 3 week adjuvant arthritis test, no of animals with ulcers out of animals tested at 0.06 mM/kg (15.2 mg) was reported; toxic; type: functional, organism-based
Method in brief: (§2)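 Male Sprague-Dawley rats (200–230 g) got 0.1 mL of a 0.6% M. butyricum adjuvant suspension in heavy mineral oil into the plantar tissue of one hind paw. Oral gavage dosing started the same day and continued daily for 21 days, in 1% gum tragacanth or corn oil-water emulsion. At the end, rats were killed and the small intestine and stomach were examined for ulcers, reported as animals with ulcers over animals tested.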

Rattus norvegicus [8] = experiment: Ulcerogenicity was measured in stomach during the 3 week adjuvant arthritis test, no of animals with ulcers out of 4 animals tested at 0.002 mM/kg (0.51 mg) was reported; type: functional; method in brief: as §2
Rattus norvegicus [9] = experiment: Ulcerogenicity was measured in intestine during the 3 week adjuvant arthritis test, no of animals with ulcers out of 24 animals tested at 0.009 mM/kg (2.29 mg) was reported; type: functional; method in brief: as §2
Rattus norvegicus [10] = experiment: Ulcerogenicity was measured in stomach during the 3 week adjuvant arthritis test, no of animals with ulcers out of 24 animals tested at 0.009 mM/kg (2.29 mg) was reported; type: functional; method in brief: as §2
Rattus norvegicus [11] = experiment: Antiinflammatory efficacy is measured by the percent inhibition of paw volume during the 3 week adjuvant arthritis test at 0.002 mM/kg (0.51 mg); type: functional
Method in brief: (§3)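 Male Sprague-Dawley rats (200–230 g) were used in groups of eight. Each received 0.1 mL of 0.6% M. butyricum in heavy mineral oil into the plantar tissue of one hind paw. Daily oral gavage in 1% gum tragacanth or corn oil-water emulsion began on the injection day and ran 21 days. Total hind paw volume was measured by mercury displacement, and inhibition was taken versus vehicle-treated adjuvant controls.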

Rattus norvegicus [12] = experiment: Antiinflammatory efficacy is measured by the weight gain in rats during the 3 week adjuvant arthritis test at 0.002 mM/kg (0.51 mg); type: functional; method in brief: as §1
Rattus norvegicus [13] = organism: Rattus norvegicus; experiment: Compound was evaluated for highest non-ulcerogenic dose (less than 50% ulcer incidence); type: functional; conditions: read-out: ED50
Method in brief: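 Taken from the 21-day adjuvant arthritis test in male Sprague-Dawley rats dosed orally each day from the day of adjuvant injection. Small intestines and stomachs were examined for ulceration at the end. The value is the highest dose giving less than 50% ulcer incidence.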

Rattus norvegicus [14] = experiment: Antiinflammatory efficacy is measured by the percent inhibition of paw volume during the 3 week adjuvant arthritis test at 0.009 mM/kg (2.29 mg); type: functional; method in brief: as §3
Rattus norvegicus [15] = experiment: The mean increase in paw volume was compared between drug treated groups and placebo to calculate the percent inhibition in rats at 0.02 mmol/kg by carrageenan Edema Assay; 60-69; type: functional
Rattus norvegicus [16] = experiment: Ulcerogenicity was measured in intestine during the 3 week adjuvant arthritis test, no of animals with ulcers out of 31 animals tested at 0.03 mM/kg (7.62 mg) was reported; type: functional; method in brief: as §2
Rattus norvegicus [17] = experiment: Potency relative to phenylbutazone at 0.006 mM/kg; type: functional
Method in brief: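 21-day adjuvant arthritis in male Sprague-Dawley rats (0.6% M. butyricum in mineral oil, intraplantar), with daily oral gavage from the day of adjuvant injection. Total hind-paw volume was measured by mercury displacement and percent inhibition calculated against adjuvant controls. The ED50 for 50% inhibition of paw volume was expressed relative to phenylbutazone, with 95% confidence limits.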

Rattus norvegicus [18] = experiment: Antiinflammatory efficacy is measured by the weight gain in rats during the 3 week adjuvant arthritis test at 0.006 mM/kg (0.152 mg); type: functional; method in brief: as §1
Rattus norvegicus [19] = experiment: The percent inhibition was calculated from the average differences in hind paw volume between the adjuvant injected controls and the adjuvant-injected medicated rats at 0.08 mmol/kg; 0.009-82; type: functional; conditions: read-out: Inhibition
Rattus norvegicus [20] = experiment: Ulcerogenicity was measured in intestine during the 3 week adjuvant arthritis test, no of animals with ulcers out of 4 animals tested at 0.002 mM/kg (0.51 mg) was reported; type: functional; method in brief: as §2
Rattus norvegicus [21] = experiment: Antiinflammatory efficacy is measured by the percent inhibition of paw volume during the 3 week adjuvant arthritis test at 0.006 mM/kg ([…]); type: functional; method in brief: as §3
Rattus norvegicus [22] = experiment: Ulcerogenicity was measured in stomach during the 3 week adjuvant arthritis test, no of animals with ulcers out of 31 animals tested at 0.03 mM/kg (7.62 mg) was reported; type: functional; method in brief: as §2
Rattus norvegicus [23] = experiment: The mean increase in paw volume was compared between drug treated groups and placebo to calculate the percent inhibition in rats at 0.02 mmol/kg by carrageenan Edema Assay; 30-39; type: functional; conditions: Rattus norvegicus
Rattus norvegicus [24] = experiment: The percent inhibition was calculated from the average differences in hind paw volume between the adjuvant injected controls and the adjuvant-injected medicated rats at 0.08 mmol/kg; 70-79; type: functional
Rattus norvegicus [25] = experiment: The mean increase in paw volume was compared between drug treated groups and placebo to calculate the percent inhibition in rats at 0.08 mmol/kg by carrageenan Edema Assay; 40-49; type: functional

In the case of NC(c1ccccc1)c1cccc(CCN2CCOCC2)c1 (stereo unspecified), the inhibition in vivo at 20 µmol/kg (Rattus norvegicus [1]) is reported as 0%.

Compound Cc1cccc(C(=O)c2cccc(C(C)CN3CCCCC3CC3CCCCC3)c2)c1 (stereo unspecified) has an inhibition in vivo at 20 µmol/kg (Rattus norvegicus [1]) of 0%.

For COc1ccc(C(=O)c2cccc(C(C)CN3CCCCC3CC3CCCCC3)c2)cc1 (stereo unspecified), the inhibition in vivo at 80 µmol/kg (Rattus norvegicus [2]) was 60% and the inhibition in vivo at 20 µmol/kg (Rattus norvegicus [3]) was 20%.

Compound CC(CN1CCCCC1CC1CCCCC1)c1cccc(C(C)c2ccccc2)c1 (stereo unspecified) has an inhibition in vivo at 20 µmol/kg (Rattus norvegicus [1]) of 0%.

CC(CN1CCCCC1C1CCCCC1)c1cccc(C(=O)c2ccccc2)c1 (stereo unspecified) gave an inhibition in vivo at 80 µmol/kg (Rattus norvegicus [4]) of 90% and an inhibition in vivo at 80 µmol/kg (Rattus norvegicus [5]) of 30%.

CC(C(=O)O)c1cccc(C(=O)c2ccccc2)c1 (stereo unspecified) [KETOPROFEN] was tested, and the Weight gain (Rattus norvegicus [6]) was 79%, the Ulcerogenic index (Rattus norvegicus [7]) was “Toxic” and the Ulcerogenic index (Rattus norvegicus [8]) was 0. It also gave a Ulcerogenic index (Rattus norvegicus [9]) of 4, a Ulcerogenic index (Rattus norvegicus [10]) of 6 and an Inhibition (Rattus norvegicus [11]) of 68%. For the same compound, the Weight gain (Rattus norvegicus [12]) was 35%, the highest non-ulcerogenic dose (Rattus norvegicus [13]) was 1 µmol/kg and the Inhibition (Rattus norvegicus [14]) was 82%. It also gave an inhibition in vivo at 20 µmol/kg (Rattus norvegicus [15]) of 60%, a Ulcerogenic index (Rattus norvegicus [16]) of 22 and a Relative potency (Rattus norvegicus [17]) of 32.4%. The Weight gain (Rattus norvegicus [18]) was 21%, the inhibition in vivo at 80 µmol/kg (Rattus norvegicus [19]) was 82% and the Ulcerogenic index (Rattus norvegicus [20]) was 0. It also gave an Inhibition (Rattus norvegicus [21]) of 31% and a Ulcerogenic index (Rattus norvegicus [22]) of 3.

Work on CC(CN1CCCCC1CC1CCCCC1)c1cccc(C(O)c2cccc(Cl)c2)c1 (stereo unspecified) yielded an inhibition in vivo at 20 µmol/kg (Rattus norvegicus [1]) of 0%.

With COc1ccc(C(O)c2cccc(C(C)CN3CCCCC3CC3CCCCC3)c2)cc1 (stereo unspecified) the inhibition in vivo at 20 µmol/kg (Rattus norvegicus [1]) was 0%.

For O/N=C(/c1ccccc1)c1cccc(CCN2CCOCC2)c1, the inhibition in vivo at 20 µmol/kg (Rattus norvegicus [1]) was 0%.

CC(CN1CCCCC1CCCC1CCCCC1)c1cccc(C(O)c2ccccc2)c1 (stereo unspecified) gave an inhibition in vivo at 20 µmol/kg (Rattus norvegicus [23]) of 30%.

Compound Cc1ccc(C(O)c2cccc(C(C)CN3CCCCC3CC3CCCCC3)c2)cc1 (stereo unspecified) has an inhibition in vivo at 20 µmol/kg (Rattus norvegicus [1]) of 0%.

CC(CN1CCCCC1CC1CCCCC1)c1cccc(C(N)c2ccccc2)c1 (stereo unspecified) gave an inhibition in vivo at 80 µmol/kg (Rattus norvegicus [4]) of 90% and an inhibition in vivo at 20 µmol/kg (Rattus norvegicus [23]) of 30%.

With CC(CN1CCCC1CC1CCCCC1)c1cccc(C(=O)c2ccccc2)c1 (stereo unspecified) the inhibition in vivo at 80 µmol/kg (Rattus norvegicus [24]) was 70% and the inhibition in vivo at 80 µmol/kg (Rattus norvegicus [25]) was 40%.

Cc1ccccc1C(=O)c1cccc(C(C)CN2CCCCC2CC2CCCCC2)c1 (stereo unspecified) showed an inhibition in vivo at 20 µmol/kg (Rattus norvegicus [3]) of 20%.

With CC(CN1CCCCC1CCCC1CCCCC1)c1cccc(C(=O)c2ccccc2)c1 (stereo unspecified) the inhibition in vivo at 80 µmol/kg (Rattus norvegicus [5]) was 30%.

OC(c1ccccc1)c1cccc(CCN2CCCCC2CC2CCCCC2)c1 (stereo unspecified) showed an inhibition in vivo at 20 µmol/kg (Rattus norvegicus [1]) of 0%.
